Results pooled from the literature.
Each line is one published result; the experiments were not run side by side.
BRD4 BD1: Bromodomain-containing protein 4, BD1 (BRD4, Homo sapiens, UniProt O60885)
HDAC8: Histone deacetylase 8 (HDAC8, Homo sapiens, UniProt Q9BY41)
murD: UDP-N-acetylmuramoylalanine--D-glutamate ligase (murD, Escherichia coli K-12, UniProt P14900)
KAT2B: Histone acetyltransferase KAT2B (KAT2B, Homo sapiens, UniProt Q92831)

Cn1nnc2ccc(NC(=O)c3cccc(C(=O)O)c3)cc21
ΔTm (BRD4 BD1; thermal stability; DSF; 100 µM): 2.8 °C

Nc1ncnc2c1ncn2[C@@H]1O[C@H](CO)[C@@H](O)[C@H]1O
inhibition (HDAC8; enzyme activity; inhibitor; 10 µM): -15.9%

O=C(Nc1ccc(C=NNS(=O)(=O)c2ccc3ccccc3c2)cc1)c1ccccc1
remaining activity (murD; enzyme activity; inhibitor; absorbance; 100 µM): 56%

C[S+]([O-])c1ccc(-c2nc(-c3ccncc3)c(-c3ccc(F)cc3)[nH]2)cc1 (centres unmarked)
ΔTm (Bromodomain-containing protein 4, BD2 (BRD4, Homo sapiens, UniProt O60885); thermal stability; DSF; 10 µM): 1.67 °C

CCCOc1ccc(OC)c(F)c1C(=O)c1ccc(C(=O)N[C@@H]2CNC[C@H]2NC(=O)c2ccc3[nH]ncc3c2)cc1
remaining activity (cGMP-dependent protein kinase 1 (PRKG1, Homo sapiens, UniProt Q13976); enzyme activity; inhibitor; 50 nM): 22%

O=C(Nc1ccc(C=NNS(=O)(=O)c2ccc3ccccc3c2)cc1)c1cc([N+](=O)[O-])cc([N+](=O)[O-])c1
remaining activity (murD; enzyme activity; inhibitor; absorbance; 100 µM): 78%

Cc1cc2c(cc1N1C(=O)c3cccc4c(Cl)ccc(c34)C1=O)n(C)c(=O)n2C
ΔTm (KAT2B; thermal stability; DSF; 10 µM): 0.5 °C

CC[C@H](CC[C@@H](C)[C@H]1CC[C@H]2[C@@H]3CC=C4C[C@@H](O[C@@H]5O[C@H](CO)[C@@H](O)[C@H](O)[C@H]5O)CC[C@]4(C)[C@H]3CC[C@]12C)C(C)C
inhibition (HDAC8; enzyme activity; inhibitor; 10 µM): -8.57%

Cc1cnc(Nc2ccc(OCCN3CCCC3)cc2)nc1Nc1cccc(S(=O)(=O)NC(C)(C)C)c1
ΔTm (Tyrosine-protein kinase BAZ1B (BAZ1B, Homo sapiens, UniProt Q9UIG0); thermal stability; DSF; 10 µM): -0.02 °C

CC(C)[C@@H]1NC(=O)[C@@H]2CCCN2C(=O)[C@H](Cc2ccccc2)NC(=O)CSC[C@@H](C(=O)N[C@@H](Cc2ccc(O)cc2)C(N)=O)NC(=O)[C@H](Cc2c[nH]c3ccccc23)NC(=O)[C@H](CCCCN)NC(=O)[C@H](Cc2ccccc2)N(C)C(=O)[C@H](Cc2ccccc2)NC1=O
ΔTm (BRD4 BD1; thermal stability; DSF; 50 µM): -0.52 °C

N#Cc1ccc(COc2ccccc2C=NNS(=O)(=O)Cc2ccccc2F)cc1
remaining activity (murD; enzyme activity; inhibitor; absorbance; 100 µM): 39%

Cc1ccc(C(=O)Nc2ccc(CN3CCN(C)CC3)c(C(F)(F)F)c2)cc1C#Cc1cnc2cccnn12
remaining activity (Cyclin-dependent kinase 11B (CDK11B, Homo sapiens, UniProt P21127); enzyme activity; 23.5 nM): 79%

Oc1ccc(-c2nc(-c3ccncc3)c(-c3ccc(F)cc3)[nH]2)cc1
ΔTm (KAT2B; thermal stability; DSF; 10 µM): -0.19 °C

O=[N+]([O-])c1ccccc1S(=O)(=O)Oc1ccccc1C=NNS(=O)(=O)c1ccc2ccccc2c1
remaining activity (murD; enzyme activity; inhibitor; absorbance; 50 µM): 71%

Nc1ncnc2occ(-c3ccc(NC(=O)Nc4cc(C(F)(F)F)ccc4F)cc3)c12
remaining signal (Mitogen-activated protein kinase kinase kinase 4 (MAP3K4, Homo sapiens, UniProt Q9Y6R4); cell-free assay; inhibitor; 20 µM): 1.6%

O=[N+]([O-])c1cccc(COc2ccccc2C=NNS(=O)(=O)c2ccc3ccccc3c2)c1
remaining activity (murD; enzyme activity; inhibitor; absorbance; 50 µM): 70%

NS(=O)(=O)c1ccc(Nc2nc(-c3ccc(F)cc3)c3ccccc3n2)cc1
remaining binding (KAT2B; binding; competition with immobilised ligand; 1 µM): 80%
